Results taken from ChEMBL document CHEMBL1138352, “On the intractability of estrogen-related receptor alpha as a target for activation by small molecules” (J Med Chem, 2007).
Calls of active or inactive are those of the source. The calls are words filed in the database; no cut-off is given here.

Legend:
[1] = biological target: T1, Steroid hormone receptor ERR1 (Homo sapiens) (UniProt P11474); assay: Activity at human ERRalpha expressed in HeLa cells assessed as estrogen response element activation at 50 uM after 24 ro 30 hrs by luciferase reporter gene assay; assay type: cell-based
T1 sequence (whole entry): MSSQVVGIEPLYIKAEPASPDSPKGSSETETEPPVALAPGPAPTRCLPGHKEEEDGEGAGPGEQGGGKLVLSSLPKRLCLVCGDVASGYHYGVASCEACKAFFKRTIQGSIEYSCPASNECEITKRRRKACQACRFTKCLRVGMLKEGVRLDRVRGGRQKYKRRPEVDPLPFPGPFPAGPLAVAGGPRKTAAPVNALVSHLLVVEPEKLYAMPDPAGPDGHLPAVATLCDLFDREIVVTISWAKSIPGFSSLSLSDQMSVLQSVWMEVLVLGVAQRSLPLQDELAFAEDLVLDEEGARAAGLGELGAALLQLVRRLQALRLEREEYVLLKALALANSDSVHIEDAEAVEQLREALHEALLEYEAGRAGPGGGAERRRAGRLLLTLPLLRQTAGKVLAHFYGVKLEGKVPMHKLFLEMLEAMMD
In short: (§1)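 HeLa cells were co-transfected with an expression vector for human ERRα (wild type, or the F272A point mutant for line 1) and a luciferase reporter driven by a triple repeat of an estrogen response element. Luciferase activity in compound-exposed cells was compared with vehicle-treated cells.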

[2] = biological target: T2, Estrogen-related receptor gamma (Homo sapiens) (UniProt P62508); assay: Effect on interaction between ERRgamma ligand binding domain and RIP140 by FRET assay
T2 sequence (whole entry): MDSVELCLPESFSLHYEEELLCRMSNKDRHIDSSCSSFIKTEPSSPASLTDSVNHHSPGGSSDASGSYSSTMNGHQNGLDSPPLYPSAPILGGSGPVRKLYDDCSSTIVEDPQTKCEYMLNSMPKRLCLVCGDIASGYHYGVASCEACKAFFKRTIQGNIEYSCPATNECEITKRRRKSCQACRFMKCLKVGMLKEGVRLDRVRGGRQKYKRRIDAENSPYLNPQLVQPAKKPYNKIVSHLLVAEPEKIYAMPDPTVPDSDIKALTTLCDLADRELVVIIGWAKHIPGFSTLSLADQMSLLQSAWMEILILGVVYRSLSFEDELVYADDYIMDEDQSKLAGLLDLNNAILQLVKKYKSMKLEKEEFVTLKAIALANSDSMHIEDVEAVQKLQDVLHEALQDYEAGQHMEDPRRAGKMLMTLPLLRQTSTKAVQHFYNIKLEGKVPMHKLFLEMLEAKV

[3] = biological target: T1, Steroid hormone receptor ERR1 (Homo sapiens); assay: Effect on interaction between ERRalpha ligand binding domain and RIP140 at 30 uM by FRET assay
HeLa [4] = assay: Activity at human ERRalpha F272A mutant expressed in HeLa cells assessed as estrogen response element activation at 10 uM after 24 to 30 hrs by luciferase reporter gene assay; assay type: cell-based
In short: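 HeLa cells transiently co-transfected with an expression vector for human ERRα (F272A point mutant) and a luciferase reporter carrying a triple repeat of the estrogen response element. Cells were exposed to compound, and luciferase activity was read relative to vehicle-treated cells.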

HeLa [5] = assay: Activity at human ERRalpha F272A mutant expressed in HeLa cells assessed as estrogen response element activation after 24 to 30 hrs by luciferase reporter gene assay; assay type: cell-based; in short: as §1

Row | Activity [1] | Activity [2] | Activity [3] | Compound | Activity (HeLa [4]) | Activity (HeLa [5])
1 | inactive | inactive | inactive | CCC(C)/C=N/NC(=O)c1ccc(O)cc1 (configuration not stated) | – | –
2 | inactive | inactive | inactive | CCCNC(=O)c1ccc(O)cc1 | – | –
3 | inactive | inactive | inactive | CCCCCNC(=O)c1ccc(O)cc1 | – | –
4 | inactive | inactive | inactive | C=CCC/C=N/NC(=O)c1ccc(O)cc1 | – | –
5 | inactive | inactive | inactive | CCCCNC(=O)c1ccc(O)cc1 | – | –
6 | inactive | inactive | inactive | CC/C=N/NC(=O)c1ccc(O)cc1 | – | –
7 | inactive | inactive | inactive | CC(C)/C=N/NC(=O)c1ccc(O)cc1 | – | –
8 | inactive | inactive | inactive | C=C(/C=N/NC(=O)c1ccc(O)cc1)CC | – | –
9 | inactive | inactive | inactive | CCCCC/C=N/NC(=O)c1ccc(O)cc1 | – | –

The next lines start with the molecule.

Row | Compound | Activity [1] | Activity [2] | Activity [3] | Activity (HeLa [4]) | Activity (HeLa [5])
10 | CC(C)NC(=O)c1ccc(O)cc1 | inactive | inactive | inactive | – | –
11 | CC(C)(C)CNC(=O)c1ccc(O)cc1 | inactive | inactive | inactive | – | –
12 | NC(=O)c1ccc(O)cc1 | inactive | inactive | inactive | – | –
13 | CN(C)CCc1c[nH]c2ccc(-c3cccc4ccccc34)cc12 | – | – | – | inactive | –
14 | CC(C)CNC(=O)c1ccc(O)cc1 | inactive | inactive | inactive | inactive | –
15 | CNC(=O)c1ccc(O)cc1 | inactive | inactive | inactive | – | –
16 | CC(C)CCNC(=O)c1ccc(O)cc1 | inactive | inactive | inactive | – | –
17 | CCNC(=O)c1ccc(O)cc1 | inactive | inactive | inactive | – | –
18 | CC(C)c1ccc(/C=N/NC(=O)c2ccc(O)cc2)cc1 | – | – | – | – | inactive
19 | CCC(C)C(C)/C=N/NC(=O)c1ccc(O)cc1 (configuration not stated) | inactive | inactive | inactive | – | –
20 | C=C(C)CNC(=O)c1ccc(O)cc1 | inactive | inactive | inactive | – | –
